# Laboratory results taken from ChEMBL document CHEMBL4834419 (J Med Chem, 2021).
# Columns and labels:
# [1] = Aqueous solubility of compound in pH 8 phosphate buffer incubated for 1 hr by HPLC analysis; type: physicochemical; conditions: phosphate buffer, pH 8
# In short: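 Solubility was measured with 3 mg compound in 2 mL 0.1 M phosphate buffer, pH 8, shaken 1 h at 37 °C. The mixture was pressed through a Uniprep filter and the dissolved compound in the filtrate quantified by HPLC against an external calibration; three independent experiments.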
# HepG2 [2] = test: Cytotoxicity against human HepG2 cells assessed as reduction in cell viability incubated for 48 hrs by WST-1 assay; conditions: HepG2, 48 h
# [3] = Cmax in mouse at 10 mg/kg, po; type: ADME, organism-based; set-up: route oral, dose 10 mg/kg; conditions: in vivo
# In short: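 Mice, n = 3, received a single oral dose of 10 mg/kg in water with 1% hydroxypropyl methylcellulose/Tween 80 (99:1). Tail-vein blood was drawn at 30 and 60 min and tissue collected at 3 h. Compound was quantified by LC−MS and PK derived by noncompartmental analysis.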
# [4] = target: T1, Oxysterols receptor LXR-alpha (Homo sapiens) (UniProt Q13133); test: Agonist activity against human LXRalpha in human HEK293T cells co-expressing pFR/pRL-Luc assessed as receptor activation at 10 uM incubated for 14 to 16 hrs by hybrid reporter gene assay relative to bexarotene; type: cell-based; conditions: filed as agonist, time 14-16 hrs
# T1 sequence (whole entry): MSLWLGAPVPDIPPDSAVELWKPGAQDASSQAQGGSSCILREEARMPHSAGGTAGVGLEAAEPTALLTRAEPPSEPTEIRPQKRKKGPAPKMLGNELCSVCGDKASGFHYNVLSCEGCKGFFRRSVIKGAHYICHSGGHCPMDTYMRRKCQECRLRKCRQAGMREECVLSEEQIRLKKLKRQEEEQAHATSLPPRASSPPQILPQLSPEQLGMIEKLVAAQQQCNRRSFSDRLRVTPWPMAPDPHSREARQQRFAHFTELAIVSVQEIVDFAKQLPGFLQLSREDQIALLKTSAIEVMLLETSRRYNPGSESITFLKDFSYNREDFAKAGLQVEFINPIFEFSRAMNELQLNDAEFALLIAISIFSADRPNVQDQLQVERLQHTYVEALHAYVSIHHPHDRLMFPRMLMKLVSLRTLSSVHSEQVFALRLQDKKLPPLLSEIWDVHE
# In short: (§1)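 Gal4 hybrid reporter assay in HEK293T cells, seeded 24 h before transfection (Lipofectamine LTX, Opti-MEM) with pFR-Luc, pRL-SV40 and pFA-CMV plasmid carrying the hinge region and LBD of the human receptor. After 5 h, compound added in 0.1% DMSO, with 0.1% DMSO alone as untreated control. Dual-Glo luciferase read after 14−16 h; firefly/renilla normalized; duplicates, ≥2 independent experiments.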
# [5] = target: T2, Bile acid receptor (Homo sapiens) (UniProt Q96RI1); test: Agonist activity against human FXR in human HEK293T cells co-expressing pFR/pRL-Luc assessed as receptor activation at 10 uM incubated for 14 to 16 hrs by hybrid reporter gene assay relative to bexarotene; type: cell-based; conditions: filed as agonist, time 14-16 hrs; in short: as §1
# T2 sequence (whole entry): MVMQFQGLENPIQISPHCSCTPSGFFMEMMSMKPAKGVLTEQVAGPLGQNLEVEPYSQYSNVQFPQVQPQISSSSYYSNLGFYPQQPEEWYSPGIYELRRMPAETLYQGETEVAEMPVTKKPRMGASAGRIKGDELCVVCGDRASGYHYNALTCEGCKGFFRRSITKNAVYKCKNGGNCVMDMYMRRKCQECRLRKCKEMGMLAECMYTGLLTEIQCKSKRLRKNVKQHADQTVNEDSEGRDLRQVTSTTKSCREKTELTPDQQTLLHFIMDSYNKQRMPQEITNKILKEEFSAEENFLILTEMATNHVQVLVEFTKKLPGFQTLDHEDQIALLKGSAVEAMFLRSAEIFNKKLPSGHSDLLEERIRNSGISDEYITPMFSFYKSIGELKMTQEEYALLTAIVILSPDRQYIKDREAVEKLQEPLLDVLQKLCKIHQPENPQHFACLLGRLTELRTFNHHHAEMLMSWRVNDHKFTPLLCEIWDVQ
# [6] = target: T3, Retinoic acid receptor RXR-alpha (Homo sapiens) (UniProt P19793); test: Agonist activity against human RXRalpha in human HEK293T cells co-expressing pFR/pRL-Luc assessed as receptor activation at 10 uM incubated for 14 to 16 hrs by hybrid reporter gene assay relative to bexarotene; type: cell-based; conditions: filed as agonist, time 14-16 hrs; in short: as §1
# T3 sequence (whole entry): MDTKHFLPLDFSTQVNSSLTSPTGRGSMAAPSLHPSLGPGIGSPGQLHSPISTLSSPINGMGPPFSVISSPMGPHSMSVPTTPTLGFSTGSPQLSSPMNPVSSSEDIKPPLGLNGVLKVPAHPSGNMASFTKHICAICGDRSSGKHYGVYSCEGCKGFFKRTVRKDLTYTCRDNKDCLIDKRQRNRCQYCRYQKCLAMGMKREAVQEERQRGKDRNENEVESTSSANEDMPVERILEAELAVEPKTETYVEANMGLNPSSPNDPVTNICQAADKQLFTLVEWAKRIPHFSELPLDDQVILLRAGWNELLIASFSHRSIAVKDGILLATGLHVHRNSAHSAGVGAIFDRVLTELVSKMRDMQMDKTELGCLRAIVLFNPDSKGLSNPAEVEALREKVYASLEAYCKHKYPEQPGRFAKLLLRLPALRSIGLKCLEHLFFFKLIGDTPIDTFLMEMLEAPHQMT
# HepG2 [7] = test: Cytotoxicity against human HepG2 cells assessed as reduction in cell viability up to 100 uM incubated for 48 hrs by WST-1 assay; type: cell-based; conditions: hepg2, 48 h
# In short: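 HepG2 cells were seeded at 3 × 10⁴/well and grown 24 h. Medium was then switched to DMEM with 1% FCS containing compound in 0.1% DMSO; 0.1% DMSO alone was the negative control. After 48 h, WST-1 was added and absorbance read at 450/620 nm after 45 min. Four experiments in duplicate.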
# [8] = target: T4, Peroxisome proliferator-activated receptor delta (Homo sapiens) (UniProt Q03181); test: Agonist activity against human PPARdelta in human HEK293T cells co-expressing pFR/pRL-Luc assessed as receptor activation at 10 uM incubated for 14 to 16 hrs by hybrid reporter gene assay relative to bexarotene; type: cell-based; conditions: filed as agonist, time 14-16 hrs; in short: as §1
# T4 sequence (whole entry): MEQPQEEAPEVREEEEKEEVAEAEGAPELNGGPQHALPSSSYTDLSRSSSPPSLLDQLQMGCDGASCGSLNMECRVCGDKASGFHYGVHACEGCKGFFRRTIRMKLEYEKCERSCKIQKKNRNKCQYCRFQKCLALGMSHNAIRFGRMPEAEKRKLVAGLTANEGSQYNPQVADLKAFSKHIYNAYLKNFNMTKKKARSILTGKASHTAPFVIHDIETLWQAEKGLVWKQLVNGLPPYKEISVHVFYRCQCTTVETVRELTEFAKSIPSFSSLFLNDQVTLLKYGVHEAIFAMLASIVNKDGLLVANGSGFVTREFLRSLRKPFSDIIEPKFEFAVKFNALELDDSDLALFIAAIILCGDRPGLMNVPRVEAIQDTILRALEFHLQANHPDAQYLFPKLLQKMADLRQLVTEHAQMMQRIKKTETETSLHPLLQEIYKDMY
smiles,measurement,setting,value
O=C(O)CCCc1cc(-c2cc(Cl)cc(Cl)c2)n(-c2ccccc2)n1,solubility at 1 h,[1],21 µg/mL
same,IC50,HepG2 [2],> 100 µM
same,Cmax,[3],35000 ng/mL
same,Activity,[4],1%
same,Activity,[5],1%
same,Activity,[6],21%
same,Activity,HepG2 [7],Non-Toxic
same,Activity,[8],1%
